Assay results taken from ChEMBL document CHEMBL4689842, “EUbOPEN Chemogenomics Library wave 1” (2021).

Tested on: U2OS
Test: Multiplex assay against U2OS
Assay type: toxicity, cell-based
Conditions: human
Outline: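 Compound was added to live cells that had been stained at seeding with Hoechst33342, BioTracker Green Microtubule Cytoskeleton Dye, MitoTracker Red and Annexin V Alexa Fluor 680, and imaging followed on a CQ1 microscope at 37°C and 5% CO2. CellPathfinder machine-learning gating divided cells into Hoechst high-intensity objects or normal cells, normal cells into healthy, pyknosed or fragmented nuclei, and pyknosed cells into mitotic or apoptotic. Tubulin, mitochondrial-mass and membrane-permeability phenotypes are per cents of healthy-nucleus cells.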

[1] = 12 h, 1 µM, compound concentration 1 uM, replicate 1
[2] = 12 h, 1 µM, compound concentration 1 uM, replicate 2
[3] = 12 h, 10 µM, compound concentration 10 uM, replicate 1
[4] = 12 h, 10 µM, compound concentration 10 uM, replicate 2
[5] = 24 h, 1 µM, compound concentration 1 uM, replicate 1
[6] = 24 h, 1 µM, compound concentration 1 uM, replicate 2
[7] = 24 h, 10 µM, compound concentration 10 uM, replicate 1
[8] = 24 h, 10 µM, compound concentration 10 uM, replicate 2
[9] = 48 h, 1 µM, compound concentration 1 uM, replicate 1
[10] = 48 h, 1 µM, compound concentration 1 uM, replicate 2
[11] = 48 h, 10 µM, compound concentration 10 uM, replicate 1
[12] = 48 h, 10 µM, compound concentration 10 uM, replicate 2

Structure (SMILES): Cl.Cl.Nc1ncnc2c1c(-c1cccc(OCc3ccccc3)c1)cn2[C@H]1C[C@@H](CN2CCC2)C1
- Population Apoptotic (%) [1]: 33%
- Population Fragmented Nuclei (%) [1]: 13%
- Population Healthy Nuclei (%) [1]: 70%
- Population Hoechst High Intensity Objects (%) [1]: 5%
- Population Membrane Permeable-Phenotype (%) [1]: 8%
- Population Mitochondria Different-Phenotype (%) [1]: 58%
- Population Mitotic Cells (%) [1]: 66%
- Population Normal (%) [1]: 94%
- Population Pyknosed Nuclei (%) [1]: 16%
- Population Tubulin-Different-Phenotype (%) [1]: 38%
- Total Cell Count [1]: 176
- Population Apoptotic (%) [2]: 29%
- Population Fragmented Nuclei (%) [2]: 11%
- Population Healthy Nuclei (%) [2]: 67%
- Population Hoechst High Intensity Objects (%) [2]: 6%
- Population Membrane Permeable-Phenotype (%) [2]: 3%
- Population Mitochondria Different-Phenotype (%) [2]: 71%
- Population Mitotic Cells (%) [2]: 70%
- Population Normal (%) [2]: 93%
- Population Pyknosed Nuclei (%) [2]: 20%
- Population Tubulin-Different-Phenotype (%) [2]: 52%
- Total Cell Count [2]: 55
- Population Apoptotic (%) [3]: 81%
- Population Fragmented Nuclei (%) [3]: 23%
- Population Healthy Nuclei (%) [3]: 41%
- Population Hoechst High Intensity Objects (%) [3]: 9%
- Population Membrane Permeable-Phenotype (%) [3]: 67%
- Population Mitochondria Different-Phenotype (%) [3]: 100%
- Population Mitotic Cells (%) [3]: 18%
- Population Normal (%) [3]: 90%
- Population Pyknosed Nuclei (%) [3]: 35%
- Population Tubulin-Different-Phenotype (%) [3]: 100%
- Total Cell Count [3]: 135
- Population Apoptotic (%) [4]: 85%
- Population Fragmented Nuclei (%) [4]: 22%
- Population Healthy Nuclei (%) [4]: 47%
- Population Hoechst High Intensity Objects (%) [4]: 8%
- Population Membrane Permeable-Phenotype (%) [4]: 77%
- Population Mitochondria Different-Phenotype (%) [4]: 97%
- Population Mitotic Cells (%) [4]: 14%
- Population Normal (%) [4]: 91%
- Population Pyknosed Nuclei (%) [4]: 29%
- Population Tubulin-Different-Phenotype (%) [4]: 97%
- Total Cell Count [4]: 90
- Population Apoptotic (%) [5]: 56%
- Population Fragmented Nuclei (%) [5]: 10%
- Population Healthy Nuclei (%) [5]: 69%
- Population Hoechst High Intensity Objects (%) [5]: 4%
- Population Membrane Permeable-Phenotype (%) [5]: 5%
- Population Mitochondria Different-Phenotype (%) [5]: 62%
- Population Mitotic Cells (%) [5]: 43%
- Population Normal (%) [5]: 95%
- Population Pyknosed Nuclei (%) [5]: 20%
- Population Tubulin-Different-Phenotype (%) [5]: 34%
- Total Cell Count [5]: 176
- Population Apoptotic (%) [6]: 28%
- Population Fragmented Nuclei (%) [6]: 13%
- Population Healthy Nuclei (%) [6]: 64%
- Population Hoechst High Intensity Objects (%) [6]: 6%
- Population Membrane Permeable-Phenotype (%) [6]: 4%
- Population Mitochondria Different-Phenotype (%) [6]: 68%
- Population Mitotic Cells (%) [6]: 71%
- Population Normal (%) [6]: 93%
- Population Pyknosed Nuclei (%) [6]: 21%
- Population Tubulin-Different-Phenotype (%) [6]: 39%
- Total Cell Count [6]: 50
- Population Apoptotic (%) [7]: 90%
- Population Fragmented Nuclei (%) [7]: 25%
- Population Healthy Nuclei (%) [7]: 30%
- Population Membrane Permeable-Phenotype (%) [7]: 92%
- Population Mitochondria Different-Phenotype (%) [7]: 100%
- Population Mitotic Cells (%) [7]: 9%
- Population Pyknosed Nuclei (%) [7]: 43%
- Population Tubulin-Different-Phenotype (%) [7]: 100%
- Total Cell Count [7]: 157
- Population Apoptotic (%) [8]: 92%
- Population Fragmented Nuclei (%) [8]: 21%
- Population Healthy Nuclei (%) [8]: 35%
- Population Hoechst High Intensity Objects (%) [8]: 9%
- Population Membrane Permeable-Phenotype (%) [8]: 93%
- Population Mitochondria Different-Phenotype (%) [8]: 96%
- Population Mitotic Cells (%) [8]: 7%
- Population Normal (%) [8]: 90%
- Population Pyknosed Nuclei (%) [8]: 42%
- Population Tubulin-Different-Phenotype (%) [8]: 96%
- Total Cell Count [8]: 104
- Population Apoptotic (%) [9]: 65%
- Population Fragmented Nuclei (%) [9]: 10%
- Population Healthy Nuclei (%) [9]: 73%
- Population Hoechst High Intensity Objects (%) [9]: 2%
- Population Membrane Permeable-Phenotype (%) [9]: 4%
- Population Mitochondria Different-Phenotype (%) [9]: 34%
- Population Mitotic Cells (%) [9]: 34%
- Population Normal (%) [9]: 97%
- Population Pyknosed Nuclei (%) [9]: 16%
- Population Tubulin-Different-Phenotype (%) [9]: 23%
- Total Cell Count [9]: 182
- Population Apoptotic (%) [10]: 47%
- Population Fragmented Nuclei (%) [10]: 8%
- Population Healthy Nuclei (%) [10]: 76%
- Population Hoechst High Intensity Objects (%) [10]: 3%
- Population Membrane Permeable-Phenotype (%) [10]: 12%
- Population Mitochondria Different-Phenotype (%) [10]: 44%
- Population Mitotic Cells (%) [10]: 52%
- Population Normal (%) [10]: 96%
- Population Pyknosed Nuclei (%) [10]: 15%
- Population Tubulin-Different-Phenotype (%) [10]: 26%
- Total Cell Count [10]: 55
- Population Apoptotic (%) [11]: 100%
- Population Fragmented Nuclei (%) [11]: 30%
- Population Healthy Nuclei (%) [11]: 7%
- Population Hoechst High Intensity Objects (%) [11]: 12%
- Population Membrane Permeable-Phenotype (%) [11]: 100%
- Population Mitochondria Different-Phenotype (%) [11]: 100%
- Population Mitotic Cells (%) [11]: 0%
- Population Normal (%) [11]: 87%
- Population Pyknosed Nuclei (%) [11]: 61%
- Population Tubulin-Different-Phenotype (%) [11]: 100%
- Total Cell Count [11]: 203
- Population Apoptotic (%) [12]: 96%
- Population Fragmented Nuclei (%) [12]: 21%
- Population Healthy Nuclei (%) [12]: 38%
- Population Hoechst High Intensity Objects (%) [12]: 23%
- Population Membrane Permeable-Phenotype (%) [12]: 96%
- Population Mitotic Cells (%) [12]: 3%
- Population Normal (%) [12]: 76%
- Population Pyknosed Nuclei (%) [12]: 40%
- Total Cell Count [12]: 130
